Test results from ChEMBL document CHEMBL4130447, “A Bis-benzopyrroloisoquinoline Alkaloid Incorporating a Cyclobutane Core and a Chlorophenanthroindolizidine Alkaloid with Cytotoxic Activity from Ficus fistulosa var. tengerensis” (J Nat Prod, 2017).

Tests used:
[1] = system: MDA-MB-468; assay: Cytotoxicity against human MDA-MB-468 cells assessed as decrease in cell viability after 72 hrs by CellTiter-Glo luminescence assay; assay type: functional, cell-based; details: MDA-MB-468, 72 h
Procedure, shortened: (§1)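 Breast cancer lines were maintained in RPMI 1640 with 10% FBS and pen/strep at 37 °C and 5% CO2. Cells were plated at 1000/well, allowed 24 h, then treated 72 h with agents at 1.5–100 μM (diluted in phosphate buffer from a 100 mM DMSO stock). Paclitaxel at 0.01–10 μM served as the reference. Luminescent ATP read-out was used, with IC50 computed relative to 0.1% DMSO controls.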

[2] = system: MDA-MB-231; assay: Cytotoxicity against human MDA-MB-231 cells assessed as decrease in cell viability after 72 hrs by CellTiter-Glo luminescence assay; assay type: functional, cell-based; details: MDA-MB-231, 72 h; procedure, shortened: as §1
[3] = system: MCF7; assay: Cytotoxicity against human MCF7 cells assessed as decrease in cell viability after 72 hrs by CellTiter-Glo luminescence assay; assay type: functional, cell-based; details: MCF7, 72 h; procedure, shortened: as §1
[4] = system: MCF-10A; assay: Cytotoxicity against human MCF10A cells assessed as decrease in cell viability after 72 hrs by CellTiter-Glo luminescence assay; assay type: cell-based
Procedure, shortened: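 MCF10A (non-tumorigenic breast epithelial) cells were grown with 5% horse serum, 20 ng/mL EGF, 0.5 μg/mL hydrocortisone, 10 μg/mL insulin, and pen/strep at 37 °C and 5% CO2. Cells were seeded at 1000/well for 24 h, then exposed 72 h to 1.5–100 μM test agent diluted in phosphate buffer from a 100 mM DMSO stock. Viability was read by ATP luminescence. IC50 was calculated versus 0.1% DMSO-treated cells.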

Compound: CC(=O)O[C@H]1C(=O)[C@@]2(C)[C@H]([C@H](OC(=O)c3ccccc3)[C@]3(O)C[C@H](OC(=O)[C@H](O)[C@@H](NC(=O)c4ccccc4)c4ccccc4)C(C)=C1C3(C)C)[C@]1(OC(C)=O)CO[C@@H]1C[C@@H]2O [PACLITAXEL]
- IC50 [1]: 0.0061 µM
- IC50 [2]: 0.059 µM
- IC50 [3]: 0.0088 µM
- IC50 [4]: 0.0058 µM

Compound: COc1cc2cc(CO)c3c(c2cc1OC)CC1CCCN1C3 (racemic)
- IC50 [1]: > 10 µM
- IC50 [2]: > 10 µM
- IC50 [3]: > 10 µM
- IC50 [4]: > 10 µM

Compound: COc1cc2cc([C@@H]3[C@@H](C(C)=O)[C@H](C(C)=O)[C@@H]3c3cc4cc(OC)c(OC)cc4c4c3CN3CCC[C@@H]3C4)c3c(c2cc1OC)C[C@@H]1CCCN1C3
- IC50 [1]: > 10 µM
- IC50 [2]: > 10 µM
- IC50 [3]: > 10 µM
- IC50 [4]: > 10 µM

Compound: COc1cc2cc(C3C(C(C)=O)C(C(C)=O)C3c3cc4cc(OC)c(OC)cc4c4c3CN3CCCC3C4)c3c(c2cc1OC)CC1CCCN1C3 (racemic)
- IC50 [1]: > 10 µM
- IC50 [2]: > 10 µM
- IC50 [3]: > 10 µM
- IC50 [4]: > 10 µM

Compound: COc1cc2cc([C@@H]3[C@H](C(C)=O)[C@@H](C(C)=O)[C@@H]3c3cc4cc(OC)c(OC)cc4c4c3CN3CCC[C@@H]3C4)c3c(c2cc1OC)C[C@@H]1CCCN1C3
- IC50 [1]: 7.4 µM
- IC50 [2]: > 10 µM
- IC50 [3]: > 10 µM
- IC50 [4]: > 10 µM

Compound: COc1cc2c3c(c4ccc(OC)c(Cl)c4c2cc1OC)CN1CCCC1C3 (racemic)
- IC50 [1]: 0.038 µM
- IC50 [2]: 0.48 µM
- IC50 [3]: 0.91 µM
- IC50 [4]: 10.7 µM
